Screens (PubChem BioAssay)
The list is not random: actives were taken first. Their share in the collection is about 2.1%.
proKLK7 act: proKLK7 (human) activation, primary screen. P49862. purified proKLK7, EDANS-DABCYL substrate fluorescence; 100% is mature enzyme control, 0% vehicle. activation, % at 7 µM. hit rate 0.9% among 370,000;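 active = activation above the mean of all tested compounds plus 3 SD, computed per campaign excluding outliers beyond control limits, cut at about 13% in these data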
Target sequence (P49862 whole entry, looked up): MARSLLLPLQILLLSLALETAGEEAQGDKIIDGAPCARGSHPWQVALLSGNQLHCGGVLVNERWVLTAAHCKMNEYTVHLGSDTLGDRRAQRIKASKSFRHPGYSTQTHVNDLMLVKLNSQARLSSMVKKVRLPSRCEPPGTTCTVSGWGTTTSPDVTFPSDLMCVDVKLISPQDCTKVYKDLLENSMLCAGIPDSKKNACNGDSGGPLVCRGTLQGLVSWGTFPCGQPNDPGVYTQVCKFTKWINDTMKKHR
Runt-CBFb FRET: Runt domain-CBFb interaction inhibition; Cerulean-Runt/Venus-CBFb FRET ratio 530/480, 1 h; AID 1496; inhibition, % at 20 µM; hit rate 0.46% among 220,000; Q01196+Q13951;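 active = inhibition over about 50% at 20 µM in the single-dose screen, limit read from the data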
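test system = Cerulean-Runt domain fusion protein, energy donor | probe or stimulus = Venus-CBFb binding partner, 100 nM | incubation = two 1 h room-temperature incubations shielded from light | detection = fluorescence energy transfer, 422 nm excitation, 530/480 nm emission | measure = loss of energy transfer signal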
Runt-SMMHC FRET: inhibitors of human RUNX1 Runt domain binding to CBFb-SMMHC. Q01196+Q13951. Cerulean-Runt/Venus-CBFb-SMMHC FRET ratio 530/480, 1 h. inhibition, % at 20 µM. hit rate 0.74% among 220,000. AID 1434;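 active = mean inhibition across duplicate retests at 20 µM reaching about 50%, limit read from the data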;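 also: inhibitors lower the FRET ratio by blocking Runt binding to CBFb-SMMHC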
RanGTP-Impb inh: disruptors of Ran-importin-beta complex formation – biochemical, FRET, CFP-Ran, YFP-importin-beta, homogeneous, primary screen; AID 2216; cell-free CFP-Ran/YFP-importin-beta FRET ratio; hit rate 1.1% among 300,000; inhibition, % (concentration not given with the values);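 active = more than half of the replicate wells show a fall in the fluorescence ratio signal beyond about 16%, limit read from the data, passing the limit was not always enough; inconclusive = exactly half of the replicate wells pass the set limit; inactive = fewer than half of replicates pass the limit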
MEX-5 binding: C. elegans MEX-5 TCR-2 RNA binding activity | AID 1832 | Q9XUB2 | hit rate 0.38% among 300,000 | activity score (negative = inhibition of binding), % at 10 µM | MEX-5/FITC-TCR2 RNA binding, fluorescence polarization; stronger effect = lower value;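 active = inhibition past about -25% in most replicates, and total fluorescence under double the plate's negative control median, limit read from the data; inconclusive = replicates evenly split on the limit, or fluorescence at least double controls; inactive = too little inhibition in most replicates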
Numbers stand for hits; i = inactive; ? = inconclusive; nt = no result given.

SMILES | proKLK7 act | Runt-CBFb FRET | Runt-SMMHC FRET | RanGTP-Impb inh | MEX-5 binding
O=C(O)c1ccccc1C(=O)N(c1ccccc1)c1ccccc1 | i | nt | nt | 31 | i
COc1ccccc1CCn1cnc(-c2ccccc2OC)c1C(C)C | i | nt | nt | nt | nt
CNc1nc(-c2ccccc2)[n+](-c2ccc(C)cc2)s1 | i | i | 56.5 | i | i
COc1ccc(/C=C2/N=C(c3cccs3)OC2=O)cc1OC(C)C | i | i | i | i | -53
COc1ccc(CN(CCN2CCOCC2)C(=O)c2ccc(F)cc2F)cc1OC | i | nt | nt | nt | nt
C[C@@H]1[C@@H](c2ccccc2)c2cc3ccccc3nc2-c2nc3ccccc3cc2[C@@H]1C(=O)N1CCCC1 | i | nt | nt | nt | nt
COc1ccc(N2CCN(C(=O)C(=O)c3ccc(F)cc3)CC2)cc1 | i | nt | nt | nt | nt
C=C(C)Cc1c(C)c(C#N)c2nc3ccccc3n2c1N1CCCCC1 | i | i | i | 29 | i
C[C@@H]1CN([C@@H](C)CO)C(=O)CCCn2nncc2CO[C@H]1CN(C)C(=O)c1ccccc1 | i | nt | nt | nt | nt
Cc1onc(-c2c(F)cccc2Cl)c1C(=O)Nc1sc2c(c1C(N)=O)CCC2 | i | i | i | 61 | i
CC1(C)C2CCC1(C)C(OC(=O)C[n+]1ccccc1)C2 (configuration not stated) | i | i | i | ? | i
CC(C)(C)C(=O)Nc1nc2c(s1)CN(Cc1ccccc1)CC2 | i | 77 | 92 | 99 | i
O=C1NC[C@H](CCCCN2C[C@H](Cc3ccccc3)N(CCC3CCCCC3)C(=O)C2=O)N(CCc2ccccc2)C1=O | i | nt | nt | nt | nt
Oc1[nH]c2ccccc2c1N=NC(=S)N1CCOCC1 | nt | i | i | i | -41
Cc1ccc(-c2nc(N)s[n+]2-c2ccccc2)cc1 | i | i | 65.1 | i | i
CCc1nc2sc(C(C)=O)c(N)c2c2c1CCCC2 | i | i | 81 | 28 | i
Cc1ccc2nc(-c3ccc(N)cc3)sc2c1 | i | i | i | i | i
COc1ccc(CNC(=O)c2c(N)n(CCCN3CCOCC3)c3nc4ccccc4nc23)cc1 | i | i | 80.9 | 96.7 | i
Cc1cn([C@H]2C[C@H](O)[C@@H](/C=C/C(=O)NCc3ccco3)O2)c(=O)[nH]c1=O | i | nt | nt | nt | nt
CCOC(=O)C1Nc2ccc(C(=O)O)cc2C2C=CCC12 (configuration not stated) | i | nt | nt | i | i
CC(=O)c1cc2c(cc1N/C(=N/S(=O)(=O)c1ccc(C)cc1)c1ccccc1)OCO2 | i | i | i | 23.5 | i
COc1ccc(-c2coc3cc(OC)ccc3c2=O)cc1 | i | nt | nt | nt | nt
O=C(NNC(=S)Nc1ccccc1)C1CCCCC1 | i | i | i | 178 | i
Oc1ccc(-c2[nH]ncc2-c2ccc(Cl)cc2)c(O)c1 | i | i | i | i | i
CC(=O)c1sc2ccccc2c1OC(=O)c1ccco1 | i | i | i | 38 | i
SMILES | proKLK7 act | Runt-CBFb FRET | Runt-SMMHC FRET | RanGTP-Impb inh | MEX-5 binding
CCOC(=O)c1c(NC(=O)CCS(=O)(=O)c2ccccc2)sc2c1CCN(C(C)C)C2 | i | nt | nt | 127 | i
O=c1[nH]c2cc(O)ccc2c2ccccc12 | i | nt | nt | nt | nt
CCC(c1nnnn1CC1CCCO1)N(CCCO)Cc1cc2cccc(C)c2[nH]c1=O (configuration not stated) | i | i | i | i | i
O=C(CCS(=O)(=O)c1ccccc1)Nc1ccc(F)cc1F | i | nt | nt | nt | nt
Cc1nc2c3ccccc3nc(NNC(=O)CCC(=O)N3CCCC(C)C3)n2n1 (configuration not stated) | i | nt | nt | i | -27
CCCCC1=CC2=CC(=O)C(C)(OC(=O)c3cnc4ccccc4n3)C(=O)C2=CO1 (configuration not stated) | nt | i | i | i | ?
